Experimental data taken from ChEMBL document CHEMBL4819082, “Ximaoglaucumins A - F, new cembranoids with anti-inflammatory activities from the South China Sea soft coral Sarcophyton glaucum” (Bioorg Med Chem, 2021).

Tests used:
BV-2 [1] = assay: Antiinflammatory activity against mouse BV2 cells assessed as reduction in LPS-induced NO production at 10 uM incubated for 2 hrs followed by LPS stimulation and measured after 24 hrs by Griess reagent based assay relative to control; type: functional; conditions: BV-2, 26 h
Method in brief: (§1)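 BV-2 cells were seeded at 2.0×10^5 cells/mL in DMEM high-glucose with 10% FBS and grown 24 h at 37 °C, 5% CO₂. They were pretreated with compound for 2 h, then exposed to LPS at 100 ng/mL for 24 h. Medium was mixed 1:1 with Griess buffer for 15 min at room temperature and read at 540 nm. Nitrite came from a sodium nitrite standard curve and was normalized to the LPS-group mean (100%).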

[2] = Cytotoxicity against mouse BV2 cells assessed as cell viability at 10 uM measured after 24 hrs by MTT assay; type: cell-based, BV-2; conditions: read-out: Activity
Method in brief: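 BV-2 cells were seeded at 1.25×10^4 cells/mL and grown 24 h at 37 °C, 5% CO₂. They were then exposed to compound for 24 h, with 0.5 mg/mL MTT added for the final 3 h. Absorbance was read at 490 nm, and viability was normalized to the untreated control mean (100%).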

BV-2 [3] = assay: Antiinflammatory activity against mouse BV2 cells assessed as reduction in LPS-induced IL-1beta mRNA expression incubated for 2 hrs followed by LPS stimulation and measured after 6 hrs by qRT-PCR analysis; type: functional, cell-based; conditions: time 8.0 hrs
Method in brief: (§2)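 BV-2 microglia were seeded at 1 × 10⁵ cells/mL, pretreated with compound for 2 h, then given LPS at 100 ng/mL for 6 h. Total RNA was extracted with Trizol and reverse-transcribed to cDNA, and IL-1β or IL-6 transcripts were quantified.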

BV-2 [4] = assay: Antiinflammatory activity against mouse BV2 cells assessed as reduction in LPS-induced IL-6 mRNA expression incubated for 2 hrs followed by LPS stimulation and measured after 6 hrs by qRT-PCR analysis; type: functional, cell-based; conditions: time 8.0 hrs; method in brief: as §2
BV-2 [5] = assay: Antiinflammatory activity against mouse BV2 cells assessed as reduction in LPS-induced NO production at 20 uM incubated for 2 hrs followed by LPS stimulation and measured after 24 hrs by Griess reagent based assay relative to control; type: functional; conditions: BV-2, 26 h; method in brief: as §1

Structure (SMILES) | NO production (% of LPS) at 10 µM (BV-2 [1]) | viability at 24 h, 10 µM [2] | inhibition (BV-2 [3]) | inhibition (BV-2 [4]) | NO production (% of LPS) at 20 µM (BV-2 [5])
C=C1C[C@H](O)/C(C(C)C)=C\C=C(/C)CC/C=C(\C)CC[C@H]1O | 75.9% | 96% | – | – | –
C/C1=C\C=C(\C(C)C)[C@@H](O)C[C@]2(C)O[C@H]2CC/C(C)=C/CC1 | 77.9% | 101% | – | – | –
CC(=O)OC/C1=C\CC/C(C)=C/CC/C(C)=C/C=C(/C(C)C)[C@@H](O)C1 | 71.3% | 111% | – | – | –
C/C1=C/C=C(/C(C)C)[C@@H](O)C/C(C)=C/CC/C(C)=C/CC1 | 88.8% | 103% | – | – | –
C/C1=C\[C@H]2O[C@](C)(CC[C@H]2C(C)C)[C@@H](O)CC/C(C)=C/CC1 | 87.2% | 99.9% | – | – | –
C/C1=C\CC/C(C)=C/C=C(/C(C)C)[C@@H](O)C[C@@](C)(OO)/C=C/C1 | 85.3% | 104% | – | – | –
C/C1=C\C=C(\C(C)C)CC/C(C)=C/CC/C(C)=C/CC1 | 85.5% | 100% | – | – | –
C/C1=C\C=C(\C(C)C)[C@@H](O)C/C(C)=C/CC/C(C)=C/CC1 | 67.8% | 106% | Dose-Dependent Effect | Dose-Dependent Effect | –
C=C1CC/C=C(\C)C[C@H](O)/C(C(C)C)=C\C=C(/C)CC[C@H]1O | 84.6% | 102% | – | – | –
C/C1=C\CC[C@](C)(O)[C@H]2C=C(C(C)C)[C@H](C/C(C)=C/CC1)O2 | 82% | 99.2% | – | – | –
C=C1C[C@H](O)/C(C(C)C)=C\C=C(/C)CC/C=C(\C)CC[C@@H]1OO | 74.2% | 103% | – | – | –
Oc1ccc(/C=C/c2cc(O)cc(O)c2)cc1 [RESVERATROL] | – | – | – | – | 74.3%
C/C1=C\C=C(\C(C)C)[C@@H](O)[C@H](O)/C(C)=C/CC/C(C)=C/CC1 | 68.7% | 101% | Dose-Dependent Effect | Dose-Dependent Effect | –
C/C1=C\CC[C@](C)(O)/C=C/[C@H](C(C)C)CC/C(C)=C/CC1 | 76.5% | 106% | – | – | –
C/C1=C\CC/C(C)=C/C=C(/C(C)C)[C@@H](O)C[C@](C)(O)/C=C/C1 | 79.5% | 95.2% | – | – | –
C/C1=C\C=C(\C(C)C)CC/C(C)=C/CCC(C)(O)/C=C/C1 (stereo unspecified) | 80.2% | 101% | – | – | –
CC(=O)OC/C1=C\CC/C(C)=C/CC[C@](C)(O)[C@H]2C=C(C(C)C)[C@H](C1)O2 | 92.7% | 102% | – | – | –
CC(=O)O[C@H]1C/C(C)=C/CCC(C)(O)/C=C/C/C(C)=C/C=C\1C(C)C (stereo partly specified) | 74.4% | 97.2% | – | – | –
C=C1CC/C=C(\C)C[C@H](OC(C)=O)/C(C(C)C)=C\C=C(/C)CC[C@H]1O | 74.5% | 108% | – | – | –
